In ChEMBL document CHEMBL1127300, “Identification, synthesis, and characterization of a unique class of N-methyl-D-aspartate antagonists. The 6,11-ethanobenzo[b]quinolizinium cation” (J Med Chem, 1994):
Structures can show the parent of a compound that is named as a salt.

Legend:
[1] = biological target: Glutamate NMDA receptor; assay: Binding affinity was determined towards NMDA receptor using [3H]thienylcyclidine as radioligand; type: protein-complex assay
Procedure, shortened: (§1)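 Rat (male Sprague–Dawley) whole-brain membranes, washed three times in 50 mM Tris-HCl pH 7.7 and resuspended in 5 mM Tris-HCl at 0.5 mg protein/tube. About 1 nM [3H]TCP final with varied test concentrations. 25 min at room temperature. Nonspecific binding defined with 100 μM PCP. Filtration on PEI-soaked glass-fibre filters and scintillation counting.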

[2] = organism: Mus musculus; assay: In vitro neuroprotective efficacy determined to protect cultured mouse cortical neurons from an excitotoxic exposure to NMDA; type: functional
[3] = organism: Mus musculus; assay: In vitro for neuroprotective efficacy to protect cultured cortical neurons from an excitotoxic exposure to NMDA receptor.; type: functional
[4] = organism: Mus musculus; assay: Electrophysiological responses in open channel block to NMDA were recorded in 13-day old mouse cortical neuronal cultures.; type: functional
[5] = Ratio between closed channel blockade to open channel blockade; type: functional
Procedure, shortened: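 Whole-cell voltage clamp at −60 mV, room temperature (ca. 23 °C), in day-13 mouse cortical neurons; 100 μM NMDA. Open-channel block: NMDA with compound for 300 s; current at 300 s normalized to peak, % inhibition vs controls. Closed-channel block: 30 min with compound plus 10 μM 7-chlorokynurenate without NMDA, 1–2 min wash, then NMDA response vs two baseline responses. IC50 from Hill-type fit.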

[6] = organism: Mus musculus; assay: Percent inhibition of radioligand [3H]-LSD binding to 5-HT receptor at 10 uM concentration
[7] = biological target: Alpha-1 adrenergic receptor (Mus musculus) (UniProt P97714+P97717+P97718); assay: Percent inhibition of radioligand [3H]prazosin binding to alpha-1 receptor at 10 uM concentration; type: protein assay
Sequence of Alpha-1 adrenergic receptor (Mus musculus) (P97714 whole entry, looked up): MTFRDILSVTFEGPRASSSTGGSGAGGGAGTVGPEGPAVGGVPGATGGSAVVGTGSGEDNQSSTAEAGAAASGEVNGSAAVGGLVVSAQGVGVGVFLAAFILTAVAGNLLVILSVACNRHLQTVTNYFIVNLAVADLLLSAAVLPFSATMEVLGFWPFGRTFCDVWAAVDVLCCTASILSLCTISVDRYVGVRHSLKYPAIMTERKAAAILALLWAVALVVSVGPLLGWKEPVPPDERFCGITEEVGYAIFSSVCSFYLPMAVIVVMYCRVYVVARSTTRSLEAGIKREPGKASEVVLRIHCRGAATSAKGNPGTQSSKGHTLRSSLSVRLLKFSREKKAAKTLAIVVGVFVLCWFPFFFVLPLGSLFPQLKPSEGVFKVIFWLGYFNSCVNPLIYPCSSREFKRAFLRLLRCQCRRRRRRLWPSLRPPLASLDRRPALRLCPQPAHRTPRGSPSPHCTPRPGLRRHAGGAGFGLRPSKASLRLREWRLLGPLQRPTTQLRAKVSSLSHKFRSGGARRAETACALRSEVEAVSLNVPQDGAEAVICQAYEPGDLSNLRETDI
Sequence of Alpha-1 adrenergic receptor (Mus musculus) (P97717 whole entry, looked up): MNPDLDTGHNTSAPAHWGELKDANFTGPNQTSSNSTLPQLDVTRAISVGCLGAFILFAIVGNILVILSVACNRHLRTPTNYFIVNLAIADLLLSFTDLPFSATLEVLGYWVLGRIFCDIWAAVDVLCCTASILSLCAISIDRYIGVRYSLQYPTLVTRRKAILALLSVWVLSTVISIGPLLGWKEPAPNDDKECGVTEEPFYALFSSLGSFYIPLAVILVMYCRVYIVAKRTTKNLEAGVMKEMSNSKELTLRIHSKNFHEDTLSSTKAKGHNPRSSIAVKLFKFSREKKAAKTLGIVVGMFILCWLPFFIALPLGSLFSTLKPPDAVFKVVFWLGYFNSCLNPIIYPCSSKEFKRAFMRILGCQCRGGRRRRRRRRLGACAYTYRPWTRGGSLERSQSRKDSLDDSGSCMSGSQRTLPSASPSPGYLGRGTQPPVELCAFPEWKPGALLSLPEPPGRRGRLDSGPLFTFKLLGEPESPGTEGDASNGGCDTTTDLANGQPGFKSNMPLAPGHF
Sequence of Alpha-1 adrenergic receptor (Mus musculus) (P97718 whole entry, looked up): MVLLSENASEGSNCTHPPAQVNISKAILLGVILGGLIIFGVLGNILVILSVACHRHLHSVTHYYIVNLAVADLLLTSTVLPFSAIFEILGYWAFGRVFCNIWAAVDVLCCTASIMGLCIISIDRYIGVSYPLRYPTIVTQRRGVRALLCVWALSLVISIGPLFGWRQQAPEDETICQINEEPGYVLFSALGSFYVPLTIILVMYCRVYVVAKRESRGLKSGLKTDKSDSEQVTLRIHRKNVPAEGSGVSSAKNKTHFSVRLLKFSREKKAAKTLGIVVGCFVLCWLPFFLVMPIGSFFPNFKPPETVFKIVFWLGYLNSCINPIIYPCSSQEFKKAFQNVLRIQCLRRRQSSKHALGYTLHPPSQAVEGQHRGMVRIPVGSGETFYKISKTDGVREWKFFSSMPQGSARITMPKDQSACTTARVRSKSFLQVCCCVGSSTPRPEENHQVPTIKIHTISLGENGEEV

[8] = Percent inhibition of radioligand [3H]NECA binding to A1,A2 receptor at 10 uM concentration
[9] = biological target: Alpha-2 adrenergic receptor (Mus musculus) (UniProt P30545+Q01338+Q01337); assay: Percent inhibition of radioligand [3H]rauwolscine binding to alpha-2 receptor at 10 uM concentration; type: protein assay
[10] = Percent inhibition of […] binding to GABA-A benzodiazepine receptor at 10 uM
[11] = biological target: Beta-adrenergic receptor (Mus musculus) (UniProt P34971+P18762+P25962); assay: Percent inhibition of radioligand [3H]DHAP binding to beta receptor at 10 uM concentration; type: protein assay
[12] = biological target: D(2) dopamine receptor (Mus musculus) (UniProt P61168); assay: Percent inhibition of radioligand [3H]raclopride binding to D2 receptor at 10 uM concentration
Sequence of D(2) dopamine receptor (Mus musculus) (P61168 whole entry): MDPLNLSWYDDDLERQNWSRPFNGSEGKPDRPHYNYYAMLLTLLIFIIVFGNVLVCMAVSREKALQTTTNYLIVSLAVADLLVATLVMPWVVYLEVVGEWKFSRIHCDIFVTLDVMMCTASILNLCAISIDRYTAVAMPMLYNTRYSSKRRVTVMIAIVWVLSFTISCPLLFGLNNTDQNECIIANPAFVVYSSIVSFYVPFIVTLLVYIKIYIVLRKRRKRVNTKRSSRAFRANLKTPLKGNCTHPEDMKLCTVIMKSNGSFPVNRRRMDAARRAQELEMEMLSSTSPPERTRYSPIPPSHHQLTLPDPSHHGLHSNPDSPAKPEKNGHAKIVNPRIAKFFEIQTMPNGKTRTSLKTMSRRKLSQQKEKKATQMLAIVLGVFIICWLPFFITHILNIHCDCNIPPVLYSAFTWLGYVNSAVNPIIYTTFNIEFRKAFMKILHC

[13] = biological target: D(1A) dopamine receptor (Mus musculus) (UniProt Q61616); assay: Percent inhibition of radioligand [3H]SCH-23390 binding to dopamine receptor D1 at 10 uM concentration
Sequence of D(1A) dopamine receptor (Mus musculus) (Q61616 whole entry): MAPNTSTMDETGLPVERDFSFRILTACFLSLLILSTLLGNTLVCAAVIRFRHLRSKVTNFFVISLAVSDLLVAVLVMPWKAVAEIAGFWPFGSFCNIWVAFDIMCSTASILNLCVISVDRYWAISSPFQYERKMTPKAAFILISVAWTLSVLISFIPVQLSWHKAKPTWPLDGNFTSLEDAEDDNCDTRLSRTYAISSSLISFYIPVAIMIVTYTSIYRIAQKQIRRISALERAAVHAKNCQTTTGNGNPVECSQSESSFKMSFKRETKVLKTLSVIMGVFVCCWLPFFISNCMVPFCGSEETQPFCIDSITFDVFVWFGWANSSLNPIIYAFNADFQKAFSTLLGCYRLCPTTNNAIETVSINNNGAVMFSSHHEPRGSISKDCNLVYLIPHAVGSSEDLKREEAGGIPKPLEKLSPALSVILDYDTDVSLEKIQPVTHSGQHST

[14] = biological target: Histamine H1 receptor (Mus musculus) (UniProt P70174); assay: Percent inhibition of radioligand [3H]pyrilamine binding to H1 receptor at 10 uM concentration
Sequence of Histamine H1 receptor (Mus musculus) (P70174 whole entry): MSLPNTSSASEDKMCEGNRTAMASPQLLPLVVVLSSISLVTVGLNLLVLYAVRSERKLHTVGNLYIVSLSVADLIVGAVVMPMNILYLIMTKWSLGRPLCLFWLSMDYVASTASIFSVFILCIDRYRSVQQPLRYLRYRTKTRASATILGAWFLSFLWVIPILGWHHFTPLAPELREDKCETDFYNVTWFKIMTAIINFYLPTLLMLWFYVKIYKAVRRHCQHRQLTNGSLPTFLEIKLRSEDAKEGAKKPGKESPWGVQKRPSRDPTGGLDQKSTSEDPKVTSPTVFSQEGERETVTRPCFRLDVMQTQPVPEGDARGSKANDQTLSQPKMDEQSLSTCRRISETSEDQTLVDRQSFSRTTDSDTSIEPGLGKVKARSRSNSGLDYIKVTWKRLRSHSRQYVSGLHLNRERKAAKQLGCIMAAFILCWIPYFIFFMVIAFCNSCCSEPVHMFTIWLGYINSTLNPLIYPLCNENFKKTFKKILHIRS

[15] = biological target: Muscarinic acetylcholine receptor (Mus musculus) (UniProt Q920H4+Q9ERZ4+P12657+P32211+Q9ERZ3); assay: Percent inhibition of radioligand [3H]QNB binding to muscarinic receptor at 10 uM concentration; type: protein assay
[16] = biological target: Opioid receptor (Mus musculus) (UniProt P42866+P32300+P33534); assay: Percent inhibition of radioligand [3H]-naxalone binding to opiate receptor at 10 uM concentration; type: protein assay
Sequence of Opioid receptor (Mus musculus) (P32300 whole entry, looked up): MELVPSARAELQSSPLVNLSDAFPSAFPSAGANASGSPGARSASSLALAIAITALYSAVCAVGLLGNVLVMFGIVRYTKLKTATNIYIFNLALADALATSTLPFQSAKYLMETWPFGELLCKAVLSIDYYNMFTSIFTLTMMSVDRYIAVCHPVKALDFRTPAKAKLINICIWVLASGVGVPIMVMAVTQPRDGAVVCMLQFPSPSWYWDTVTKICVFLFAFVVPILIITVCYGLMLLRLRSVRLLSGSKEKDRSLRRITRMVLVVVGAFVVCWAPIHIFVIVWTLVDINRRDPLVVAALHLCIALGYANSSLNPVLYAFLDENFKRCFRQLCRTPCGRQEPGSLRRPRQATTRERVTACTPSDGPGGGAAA
Sequence of Opioid receptor (Mus musculus) (P33534 whole entry, looked up): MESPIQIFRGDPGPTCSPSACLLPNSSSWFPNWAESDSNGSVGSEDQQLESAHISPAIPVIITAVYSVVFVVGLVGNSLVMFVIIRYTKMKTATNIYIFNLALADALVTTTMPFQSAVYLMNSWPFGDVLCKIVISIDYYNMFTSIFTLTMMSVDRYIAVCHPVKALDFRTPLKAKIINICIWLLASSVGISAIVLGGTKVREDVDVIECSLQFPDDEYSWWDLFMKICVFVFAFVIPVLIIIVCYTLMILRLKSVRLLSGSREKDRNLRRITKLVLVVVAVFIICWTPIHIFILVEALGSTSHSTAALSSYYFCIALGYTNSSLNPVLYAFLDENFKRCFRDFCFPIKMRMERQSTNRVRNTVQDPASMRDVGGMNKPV
Sequence of Opioid receptor (Mus musculus) (P42866 whole entry, looked up): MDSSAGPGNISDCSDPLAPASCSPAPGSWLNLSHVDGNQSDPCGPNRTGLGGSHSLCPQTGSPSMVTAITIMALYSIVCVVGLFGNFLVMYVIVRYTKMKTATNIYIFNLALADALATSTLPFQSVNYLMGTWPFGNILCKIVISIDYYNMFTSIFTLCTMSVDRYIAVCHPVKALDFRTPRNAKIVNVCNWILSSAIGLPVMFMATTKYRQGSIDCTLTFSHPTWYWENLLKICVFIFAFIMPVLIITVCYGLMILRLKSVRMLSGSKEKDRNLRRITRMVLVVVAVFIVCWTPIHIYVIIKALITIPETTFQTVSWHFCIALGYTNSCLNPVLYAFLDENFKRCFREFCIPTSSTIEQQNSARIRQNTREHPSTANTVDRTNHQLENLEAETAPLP

[17] = biological target: Sigma non-opioid intracellular receptor 1 (Mus musculus) (UniProt O55242); assay: Percent inhibition of radioligand [3H]DTG binding to sigma receptor at 10 uM concentration
Sequence of Sigma non-opioid intracellular receptor 1 (Mus musculus) (O55242 whole entry): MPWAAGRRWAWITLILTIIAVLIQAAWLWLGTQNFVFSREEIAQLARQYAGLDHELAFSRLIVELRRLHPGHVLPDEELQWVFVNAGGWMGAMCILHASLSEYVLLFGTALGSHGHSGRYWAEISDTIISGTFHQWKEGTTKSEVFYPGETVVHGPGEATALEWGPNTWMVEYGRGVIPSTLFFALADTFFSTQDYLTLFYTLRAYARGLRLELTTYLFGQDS

[18] = biological target: D(1A) dopamine receptor (Mus musculus) (UniProt Q61616); assay: Percent inhibition of radioligand [3H]SCH-23,390 binding to dopamine receptor D1 at 10 uM concentration
[19] = biological target: Glutamate NMDA receptor; assay: Binding affinity was determined towards NMDA receptor using [3H]TCP as radioligand in rat
Procedure, shortened: as §1, with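 “counting. Ki from EBDA/LIGAND; mean ± SEM of ≥3 determinations in triplicate.” for “counting.”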

[20] = organism: Mus musculus; assay: Electrophysiological responses in closed channel block to NMDA were recorded in 13-day old mouse cortical neuronal cultures.; type: functional

CCOC1(OCC)C2c3cc(C(F)(F)F)ccc3C([n+]3ccccc32)C1(C)C (configuration not stated)
Ki [1]: 401 nM

CCOC1(OCC)C2c3cc(Br)ccc3C([n+]3ccccc32)C1(C)C.[O-][Cl+3]([O-])([O-])[O-] (configuration not stated)
IC50 ([2]; Mus musculus): 173 nM
Ki [1]: 52 nM

CCOC1(OCC)C2c3ccccc3C([n+]3c(C)cccc32)C1(C)C (configuration not stated)
Ki [1]: 314 nM

CCOC1(OCC)C2c3cc([N+](=O)[O-])ccc3C([n+]3ccccc32)C1(C)C.[O-][Cl+3]([O-])([O-])[O-] (configuration not stated)
IC50 [3]: 15300 nM
Ki [1]: 2760 nM

CCOC1(OCC)C2c3c(OC)cccc3C([n+]3ccccc32)C1(C)C (configuration not stated)
IC50 ([2]; Mus musculus): 22 nM
Ki [1]: 13 nM

CCOC1(OCC)C2c3cccc(OC)c3C([n+]3ccccc32)C1(C)C (configuration not stated)
Ki [1]: 1840 nM

COC1(OC)C2c3ccccc3C([n+]3ccccc32)C1(C)C (configuration not stated)
Ki [1]: 103 nM

CCOC1(OCC)C2c3cc(Cl)ccc3C([n+]3ccccc32)C1(C)C (configuration not stated)
Ki [1]: 12 nM

CCOC1(OCC)C2c3c(OC(C)C)cccc3C([n+]3ccccc32)C1(C)C (configuration not stated)
Ki [1]: 48 nM

CCOC1(OCC)C2c3cccc(C)c3C([n+]3ccccc32)C1(C)C (configuration not stated)
Ki [1]: 455 nM

CCOC1(OCC)C2c3cc(OC)ccc3C([n+]3ccccc32)C1(C)C (configuration not stated)
IC50 ([2]; Mus musculus): 157 nM
Ki [1]: 4 nM

CC1(C)C2c3ccccc3C(c3cccc[n+]32)C12OCCCO2 (configuration not stated)
Ki [1]: 2900 nM

CCOC1(OCC)C2c3ccccc3C([n+]3ccccc32)C1(CC)CC (configuration not stated)
Ki [1]: 11 nM

CCOC1(OCC)CC2c3ccccc3C1c1cccc[n+]12 (configuration not stated)
IC50 ([2]; Mus musculus): 95000 nM
Ki [1]: 3800 nM

CCOC1(OCC)C2c3c(C)cccc3C([n+]3ccccc32)C1(C)C (configuration not stated)
Ki [1]: 46 nM

CC1(C)C2c3ccccc3C(c3cccc[n+]32)C12OCCO2 (configuration not stated)
Ki [1]: 3460 nM

CCOC1(OCC)C2c3c(O)cccc3C([n+]3ccccc32)C1(C)C (configuration not stated)
Ki [1]: 8 nM

CCOC1(OCC)C2c3c(OC)ccc(OC)c3C([n+]3ccccc32)C1(C)C (configuration not stated)
Ki [1]: > 10000 nM

CCOC1(OCC)C2c3c(Br)cccc3C([n+]3ccccc32)C1(C)C.[O-][Cl+3]([O-])([O-])[O-] (configuration not stated)
IC50 ([2]; Mus musculus): 1040 nM
Ki [1]: 132 nM

CCCOC1(OCCC)C2c3ccccc3C([n+]3ccccc32)C1(C)C.[O-][Cl+3]([O-])([O-])[O-] (configuration not stated)
IC50 ([2]; Mus musculus): 85 nM
Ki [1]: 12 nM

CCOC1(OCC)C2c3ccccc3C([n+]3ccccc32)C1(OCC)OCC (configuration not stated)
Ki [1]: 4990 nM

CC1(C)C(=O)C2c3ccccc3C1[n+]1ccccc12 (configuration not stated)
Ki [1]: > 10000 nM

CCOC1(OCC)C2c3ccccc3C([n+]3cccc(OC)c32)C1(C)C (configuration not stated)
Ki [1]: 26 nM

CCOC1(OCC)C2c3c(OC(C)=O)cccc3C([n+]3ccccc32)C1(C)C (configuration not stated)
Ki [1]: 26 nM

CCOC1(OCC)C2c3ccc(OC)cc3C([n+]3ccccc32)C1(C)C (configuration not stated)
Ki [1]: 123 nM

CCOC1(OCC)C2(C)c3ccccc3C([n+]3ccccc32)C1(C)C.[O-][Cl+3]([O-])([O-])[O-] (configuration not stated)
IC50 ([2]; Mus musculus): 32 nM
Ki [1]: 11 nM

CCOC1(OCC)C2c3ccccc3C([n+]3ccccc32)C1(C)C (racemic) [listing 1 of 2 here]
IC50 [4]: 260 nM
Ki [1]: 8 nM

CCOC1(OCC)C2c3ccccc3C([n+]3ccccc32)C1(C)C (racemic) [listing 2 of 2 here]
Ratio [5]: > 384 CC/OC

CCOC1(OCC)C2c3ccccc3C([n+]3ccccc32)C1(C)C (single isomer, unassigned; (+)) [listing 1 of 2 here]
IC50 ([2]; Mus musculus): 50 nM
Ki [1]: 11 nM

CCOC1(OCC)C2c3ccccc3C([n+]3ccccc32)C1(C)C (single isomer, unassigned; (+)) [listing 2 of 2 here]
inhibition [6]: 12%
inhibition [7]: 51%
inhibition [8]: 1%
inhibition [9]: 52%
inhibition [10]: 14%
inhibition [11]: 4%
inhibition [12]: 20%
inhibition [13]: 7%
inhibition [14]: 55%
inhibition [15]: 53%
inhibition [16]: 73%
inhibition [17]: 31%

CCOC1(OCC)C2c3ccccc3C([n+]3ccccc32)C1(C)C (single isomer, unassigned; (-)) [listing 1 of 2 here]
IC50 [2]: 26 nM
Ki [1]: 4 nM

CCOC1(OCC)C2c3ccccc3C([n+]3ccccc32)C1(C)C (single isomer, unassigned; (-)) [listing 2 of 2 here]
inhibition [6]: 11%
inhibition [7]: 23%
inhibition [8]: 3%
inhibition [9]: 32%
inhibition [11]: 3%
inhibition [12]: 9%
inhibition [18]: 1%
inhibition [14]: 0%
inhibition [15]: 50%
inhibition [16]: 51%
inhibition [17]: 21%

CCOC1(OCC)C2c3ccccc3C(C1C)[n+]1ccccc12.[O-][Cl+3]([O-])([O-])[O-] (stereo in doubt; 1a)
IC50 ([2]; Mus musculus): 810 nM
Ki [19]: 115 nM

CCOC1(OCC)C2c3ccccc3C(C1C)[n+]1ccccc12.[O-][Cl+3]([O-])([O-])[O-] (stereo in doubt; 1b)
IC50 [2]: 1160 nM
Ki [1]: 34 nM

CCOC1C2c3ccccc3C([n+]3ccccc32)C1(C)C (stereo in doubt; 7a)
Ki [1]: 465 nM

CCOC1C2c3ccccc3C([n+]3ccccc32)C1(C)C (stereo in doubt; 7b)
Ki [1]: 1880 nM

C[C@]12N[C@H](Cc3ccccc31)c1ccccc12 [DIZOCILPINE MALEATE]
IC50 [20]: 5.8 nM

c1ccc(C2(N3CCCCC3)CCCCC2)cc1 [PHENCYCLIDINE]
Ki [1]: 38 nM
